Source: ChEMBL document CHEMBL1132551, “Selective inhibitors of glial GABA uptake: synthesis, absolute stereochemistry, and pharmacology of the enantiomers of 3-hydroxy-4-amino-4,5,6,7-tetrahydro-1,2-benzisoxazole (exo-THPO) and analogues” (J Med Chem, 1999)

Experiments:
Mus musculus [1] = organism: Mus musculus; test: Effect on glial GABA(1 uM) uptake was measured using astrocytes cultured from cerebral cortices of new born mice.; format: functional, organism-based
Mus musculus [2] = organism: Mus musculus; test: Effect on neuronal GABA(1 uM) uptake was measured using neurons cultured from cerebral cortices of 15-day-old mouse embryos.; format: functional, organism-based
Rattus norvegicus = organism: Rattus norvegicus; test: Inhibition of GABA uptake into crude synaptosomes prepared from adult rat brain; format: functional
Summary of the method: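 Crude synaptosomes from adult rat brain were preincubated with inhibitor for 10 min at 20 °C. Uptake was then run at 0.05 μM GABA.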

[3] = The apparent partition coefficient(D) in n-octanol-0.05 M phosphate buffer (pH 7.4) at 21 degree celsius.; format: physicochemical
Summary of the method: (§1)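 Organic and aqueous phases were mutually saturated at 21 °C. Compound was dissolved in the aqueous buffer at (2–3) × 10^-5 M and shaken 10–15 min to equilibrium. Phases were separated by centrifugation for 3–5 min. Aqueous concentration before and after distribution was measured by HPLC, and D was reported as log D.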

[4] = Hydrolysis was studied in 0.02 M phosphate buffer containing 80% human plasma (pH 7.4) at 37 degree celsius; stable; format: ADME, cell-free
Summary of the method: (§2)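 Initial compound concentration was (2–3) × 10^-5 M, held at 37 °C. Samples taken over time were deproteinized with EtOH and centrifuged 3–5 min. Supernatant was analyzed by RP-HPLC at 220 nm; half-life was derived from residual compound over time.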

[5] = Hydrolysis was studied in 0.02 M aqueous phosphate buffer (pH 7.4) at 37 degree celsius; stable; format: ADME
Summary of the method: (§3)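 Prodrug stock in MeCN–H2O was added to prewarmed buffer, giving (2–3) × 10^-5 M final. Tubes were held at 37 ± 0.2 °C and sampled over time for RP-HPLC at 220 nm, quantified by peak area against standards. Pseudo-first-order rate constants came from slopes of log residual prodrug versus time, expressed as t1/2.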

[6] = The apparent partition coefficient(D) in cyclohexane-0.05 M phosphate buffer (pH 7.4) at 21 degree celsius.; format: physicochemical; summary of the method: as §1
[7] = Hydrolysis was studied in 0.02 M aqueous phosphate buffer (pH 7.4) at 37 degree celsius.; format: ADME; summary of the method: as §3
[8] = Hydrolysis was studied in 0.02 M phosphate buffer containing 80% human plasma (pH 7.4) at 37 degree celsius.; format: ADME, cell-free; summary of the method: as §2

Q: Which results are given for `CN(C)C1CCCc2onc(O)c21` (stereo not drawn)?
A: IC50 (Mus musculus [1]): > 500 µM; IC50 (Mus musculus [2]): > 1000 µM; IC50 (Rattus norvegicus): 291 µM

Q: With `OCCNC1CCCc2onc(O)c21` (stereo not drawn) as the compound, how does the IC50 (Mus musculus [1]) read?
A: > 500 µM

Q: And the IC50 (Mus musculus [2])?
A: > 1000 µM

Q: What about the IC50 (Rattus norvegicus) of the same compound?
A: 173 µM

Q: Which results are given for `CNC1CCCc2onc(O)c21` (stereo not drawn)?
A: IC50 (Mus musculus [1]): 28 µM; logD [3]: -2.3; IC50 (Mus musculus [2]): 423 µM; IC50 (Rattus norvegicus): 63 µM; T1/2 [4]: stable; T1/2 [5]: stable

Q: Which IC50 (Mus musculus [1]) does the source give for `Oc1noc2c1C(N1CCCC1)CCC2` (stereo not drawn) here?
A: > 500 µM

Q: What about the IC50 (Mus musculus [2]) of the same compound?
A: > 1000 µM

Q: What about the IC50 (Rattus norvegicus) of the same compound?
A: 201 µM

Q: Which IC50 (Mus musculus [1]) does the source give for `N[C@@H]1CCCc2onc(O)c21` here?
A: 281 µM

Q: And the IC50 (Mus musculus [2])?
A: 681 µM

Q: What about the IC50 (Rattus norvegicus) of the same compound?
A: 118 µM

Q: Which results are given for `CNC1CCCc2snc(O)c21` (stereo not drawn)?
A: IC50 (Mus musculus [1]): > 500 µM; IC50 (Mus musculus [2]): > 1000 µM; IC50 (Rattus norvegicus): 242 µM

Q: Which results are given for `Oc1noc2c1CNCC2`?
A: IC50 (Mus musculus [1]): 268 µM; IC50 (Mus musculus [2]): 530 µM; IC50 (Rattus norvegicus): 162 µM

Q: What does the source list for `NC1CCCc2onc(O)c21` (stereo not drawn)?
A: IC50 (Mus musculus [1]): 208 µM; IC50 (Mus musculus [2]): 883 µM; IC50 (Rattus norvegicus): 181 µM

Q: Which IC50 (Mus musculus [1]) does the source give for `CC(=O)OCCNC1CCCc2onc(O)c21` (stereo not drawn) here?
A: > 500 µM

Q: What about the IC50 (Mus musculus [2]) of the same compound?
A: > 1000 µM

Q: And the IC50 (Rattus norvegicus)?
A: 125 µM

Q: For `CCNC1CCCc2onc(O)c21` (stereo not drawn), which IC50 (Mus musculus [1]) is on record?
A: 278 µM

Q: And the IC50 (Mus musculus [2])?
A: 391 µM

Q: What about the IC50 (Rattus norvegicus) of the same compound?
A: 105 µM

Q: For `CNC1CCCc2on(COC(=O)C(C)(C)C)c(=O)c21` (stereo not drawn), which logD [6] is on record?
A: -1.4

Q: What about the half-life [7] of the same compound?
A: 267 h

Q: And the half-life [8]?
A: 0.117 h

Q: And the logD [3]?
A: 0.05

Q: With `CNC1CCCc2onc(OCOC(=O)C(C)(C)C)c21` (stereo not drawn) as the compound, how does the logD [6] read?
A: -0.17

Q: What about the half-life [7] of the same compound?
A: 75 h

Q: What about the half-life [8] of the same compound?
A: 0.25 h

Q: And the logD [3]?
A: 0.65

Q: For `CN[C@H]1CCCc2onc(O)c21`, which IC50 (Rattus norvegicus) is on record?
A: > 300 µM

Q: For `N[C@H]1CCCc2onc(O)c21`, which IC50 (Rattus norvegicus) is on record?
A: > 300 µM

Q: What does the source list for `CN[C@@H]1CCCc2onc(O)c21`?
A: IC50 (Mus musculus [1]): 60 µM; IC50 (Mus musculus [2]): 510 µM; IC50 (Rattus norvegicus): 39 µM

Q: With `NC1CCCc2snc(O)c21` (stereo not drawn) as the compound, how does the IC50 (Mus musculus [1]) read?
A: > 500 µM

Q: And the IC50 (Mus musculus [2])?
A: > 1000 µM

Q: What about the IC50 (Rattus norvegicus) of the same compound?
A: 290 µM

Q: For `C=CCNC1CCCc2onc(O)c21` (stereo not drawn), which IC50 (Mus musculus [1]) is on record?
A: > 500 µM

Q: And the IC50 (Mus musculus [2])?
A: > 1000 µM

Q: What about the IC50 (Rattus norvegicus) of the same compound?
A: 98 µM

Q: Which IC50 (Mus musculus [1]) does the source give for `O=C(O)[C@@H]1CCCNC1` [(R)-NIPECOTIC ACID] here?
A: 16 µM

Q: And the IC50 (Mus musculus [2])?
A: 12 µM

Q: And the IC50 (Rattus norvegicus)?
A: 5 µM

Q: For `O=C(O)C1=CCCNC1` [GUVACINE], which IC50 (Mus musculus [1]) is on record?
A: 29 µM

Q: And the IC50 (Mus musculus [2])?
A: 32 µM

Q: And the IC50 (Rattus norvegicus)?
A: 12 µM
